The values that follow come from ChEMBL document CHEMBL4118175, “Anti-allergic inflammatory components from Sanguisorba officinalis L” (Bioorg Med Chem Lett, 2018).

Calls of active or inactive are those of the source. No cut-off for these calls is given here.

In data set [1] the test system is RAW264.7. Briefly: Anti-inflammatory activity in mouse RAW264.7 cells assessed as reduction in LPS-stimulated COX2 protein expression at 20 uM preincubated for 2 hrs followed by LPS addition measured after 18 hrs by Western blot analysis. Type of data set: functional, cell-based. A digest of the protocol:
(§1)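 Pretreatment 2 h with samples (20 µM) then LPS 200 ng/mL for 18 h; COX-2 and iNOS protein by Western blot.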
Background: In western blotting, separated proteins are transferred to a membrane and probed.

The test system of data set [2] is RBL-2H3. Briefly: Anti-inflammatory activity in IgE sensitized and DNP-BSA-stimulated rat RBL2H3 cells assessed as reduction of IL4 secretion preincubated for 2 hrs followed by DNP-BSA stimulation for 18 hrs by ELISA. It is filed as functional, cell-based. The method in brief: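 IgE-sensitized cells (overnight, 37 °C) pretreated with compounds 2 h, then challenged with 1 µg/mL DNP-BSA for 18 h; IL-4 in supernatant quantified by ELISA kit. Cells seeded in 48-well plates overnight; triplicate, mean ± SEM.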

For data set [3], the system named is RAW264.7. Briefly: Anti-inflammatory activity in mouse RAW264.7 cells assessed as reduction in LPS-stimulated iNOS protein expression at 20 uM preincubated for 2 hrs followed by LPS addition measured after 18 hrs by Western blot analysis. It is filed as functional, cell-based. The method in brief: as §1
Data set [4] has as its system RBL-2H3. The experiment in a line: Cytotoxicity against rat RBL2H3 cells at 5 and 20 uM after 24 hrs by MTS assay. It is filed as cell-based. Conditions: rbl-2h3, 24 h. The method in brief:
(§2)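 RBL-2H3 (seeded overnight) or RAW264.7 cells exposed to 5 and 20 µM samples for 24 h; viability by MTS; three independent experiments, mean ± SEM.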
On the technique in general: Tetrazolium assays rely on reduction of a dye to a coloured formazan, in cell work by metabolically active cells.

In data set [5] the test system is RAW264.7. The experiment in a line: Anti-inflammatory activity in mouse RAW264.7 cells assessed as inhibition of LPS-induced TNF-alpha production at 20 uM preincubated for 2 hrs followed by LPS addition measured after 24 hrs by ELISA. Type of data set: functional, cell-based. A digest of the protocol:
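Cells pretreated 2 h with compounds (20 µM) before LPS (500 ng/mL) for 24 h; supernatant TNF-α by ELISA kit; triplicate, mean ± SEM.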

For data set [6], the system named is RAW264.7. Briefly: Anti-inflammatory activity in mouse RAW264.7 cells assessed as inhibition of LPS-induced nitric oxide production preincubated for 2 hrs followed by LPS addition measured after 24 hrs by Griess method. Type of data set: functional, cell-based. A digest of the protocol: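 Following 2 h sample pretreatment, LPS added for 24 h; supernatant NO read with Griess reagent; triplicate, mean ± SEM.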
(The Griess reaction detects nitrite, a stable product of nitric oxide.)

Data set [7] concerns RBL-2H3. Briefly: Anti-inflammatory activity in PMA/A23187-stimulated rat RBL2H3 cells assessed as reduction of beta-hexosaminidase secretion preincubated for 1 hr followed by PMA/A23187 stimulation for 1 hr using 4-nitrophenyl-N-acetyl-beta-D-glucosaminide substrate. Type of data set: functional, cell-based. The method in brief:
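After overnight plating, cells pretreated 1 h then stimulated with 30 ng/mL PMA plus 350 ng/mL A23187 for 1 h; supernatants collected for β-hexosaminidase detection; triplicate, mean ± SEM.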

Data set [8] deals with RBL-2H3. Briefly: Anti-inflammatory activity in PMA/A23187-stimulated rat RBL2H3 cells assessed as reduction of IL4 secretion preincubated for 2 hrs followed by PMA/A23187 stimulation for 18 hrs by ELISA. It is filed as functional, cell-based. The method in brief: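 Cells plated overnight, pretreated 2 h, then stimulated with 30 ng/mL PMA plus 350 ng/mL A23187 for 18 h; supernatant IL-4 by ELISA kit; triplicate, mean ± SEM.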

Data set [9] relates to RAW264.7. The experiment in a line: Cytotoxicity against mouse RAW264.7 cells at 5 and 20 uM after 24 hrs by MTS assay. The settings on record: raw264.7, 24 h. It is filed as cell-based. The method in brief: as §2
In data set [10] the target is Transcription factor p65 (Homo sapiens) (UniProt Q04206). Briefly: Inhibition of PMA-induced NFkappaB P65 activation (unknown origin) expressed in human HEK293T cells transfected with pNF-kappaB-SEAP preincubated for 2 hrs followed by PMA stimulation measured after overnight incubation by NFkappaB reporter gene assay. It is filed as cell-based. The method in brief:
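293T cells carrying pNFκB-SEAP reporter plasmid, pretreated with samples then PMA-stimulated; NF-κB transcription read as SEAP; triplicate, mean ± SEM.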

Data set [11] concerns the target Transcription factor p65 (Mus musculus) (UniProt Q04207). The experiment in a line: Inhibition of NFkappaB nuclear translocation in LPS-stimulated mouse RAW264.7 cells at 20 uM pretreated for 2 hrs followed by LPS-induction by DAPI-staining based immunofluorescence microscopic method. Type of data set: cell-based. The method in brief:
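Cells in eight-well glass chambers preincubated 2 h with samples (20 µM) or Bay 11-7082 before LPS 1 µg/mL; immunostaining with polyclonal anti-p65 and Alexa Fluor 488 secondary to view nuclear translocation.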

Chain of Transcription factor p65 (Homo sapiens) (Q04206 whole entry): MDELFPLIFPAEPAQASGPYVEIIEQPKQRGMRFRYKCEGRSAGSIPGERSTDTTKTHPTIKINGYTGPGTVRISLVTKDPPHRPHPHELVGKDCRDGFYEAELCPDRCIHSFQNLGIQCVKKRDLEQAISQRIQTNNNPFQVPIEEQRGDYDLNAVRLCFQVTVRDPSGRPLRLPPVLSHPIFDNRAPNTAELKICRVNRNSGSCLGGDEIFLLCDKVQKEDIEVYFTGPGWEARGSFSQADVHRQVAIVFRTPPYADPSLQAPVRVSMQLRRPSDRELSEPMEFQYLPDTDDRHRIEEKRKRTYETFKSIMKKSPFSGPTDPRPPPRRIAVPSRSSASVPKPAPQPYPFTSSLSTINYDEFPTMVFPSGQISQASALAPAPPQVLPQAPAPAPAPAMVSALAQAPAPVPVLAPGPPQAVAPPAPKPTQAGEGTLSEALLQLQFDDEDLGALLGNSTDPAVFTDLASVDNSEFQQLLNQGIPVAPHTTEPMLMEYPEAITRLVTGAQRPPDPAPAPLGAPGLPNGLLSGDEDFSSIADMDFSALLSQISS
Chain of Transcription factor p65 (Mus musculus) (Q04207 whole entry): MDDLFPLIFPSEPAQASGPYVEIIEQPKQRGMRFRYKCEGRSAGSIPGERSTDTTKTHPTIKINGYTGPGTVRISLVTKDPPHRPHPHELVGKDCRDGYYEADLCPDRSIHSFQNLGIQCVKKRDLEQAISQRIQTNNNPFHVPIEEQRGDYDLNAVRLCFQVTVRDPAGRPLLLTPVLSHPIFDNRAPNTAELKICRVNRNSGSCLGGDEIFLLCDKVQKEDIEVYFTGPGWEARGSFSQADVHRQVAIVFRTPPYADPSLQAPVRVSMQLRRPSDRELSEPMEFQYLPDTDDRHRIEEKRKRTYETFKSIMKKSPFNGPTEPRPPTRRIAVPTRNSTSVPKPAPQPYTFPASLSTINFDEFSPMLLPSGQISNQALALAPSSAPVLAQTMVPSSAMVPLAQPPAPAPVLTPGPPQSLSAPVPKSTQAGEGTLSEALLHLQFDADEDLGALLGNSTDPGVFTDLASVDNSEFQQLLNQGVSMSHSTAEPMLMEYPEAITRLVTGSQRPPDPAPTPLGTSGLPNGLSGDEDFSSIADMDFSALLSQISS

With `C=CCc1ccc(O[C@@H]2O[C@H](CO[C@@H]3OC[C@@H](O)[C@H](O)[C@H]3O)[C@@H](O)[C@H](O)[C@H]2O)cc1`, the outcome with RAW264.7 [1], in the data set on RAW264.7 [3], with RAW264.7 [5], in the data set on RAW264.7 [6] and in the data set with RBL-2H3 [7] was Active. For the same compound, the Activity entry in the data set with RBL-2H3 [2] was “Dose-dependent effect”; in the data set with RBL-2H3 [4], “Non-Toxic”; with RBL-2H3 [8] it was “Dose-dependent effect”; with RAW264.7 [9] it was “Non-Toxic”.
With `C[C@@H]1CC[C@]2(C(=O)O[C@@H]3O[C@H](CO)[C@@H](O)[C@H](O)[C@H]3O)CC[C@]3(C)C(=CC[C@@H]4[C@@]5(C)C[C@@H](O)[C@@H](O)C(C)(C)[C@@H]5CC[C@]43C)[C@@H]2[C@]1(C)O`, the Activity entry is “Dose-dependent effect” in the data set on RBL-2H3 [2], “Non-Toxic” in the data set on RBL-2H3 [4], “Dose-dependent effect” in the data set with RBL-2H3 [8] and “Non-Toxic” in the data set on RAW264.7 [9]. For the same compound, the outcome in the data set with RAW264.7 [5] and in the data set on RBL-2H3 [7] was Active.
`Cc1ccc(-c2cc(C(F)(F)F)nn2-c2ccc(S(N)(=O)=O)cc2)cc1`: in the data set on RAW264.7 [1], the outcome was Active.
For `COc1cc2c(=O)oc3c(OC)c(OC)cc4c(=O)oc(c1O)c2c34`, the Activity result in the data set with RBL-2H3 [4] and in the data set with RAW264.7 [9] was “Toxic” in each case.
As to `CC(CCCC(C)(C)O)CCO[C@@H]1O[C@H](CO[C@@H]2O[C@@H](CO)[C@H](O)[C@H]2O)[C@@H](O)[C@H](O)[C@H]1O` (stereo not given in full), the outcome in the data set with RAW264.7 [1], in the data set on RAW264.7 [3], with RAW264.7 [5], in the data set on RAW264.7 [6] and with RBL-2H3 [7] was Active. Also, the Activity result was “Dose-dependent effect” in the data set on RBL-2H3 [2], “Non-Toxic” in the data set on RBL-2H3 [4], “Dose-dependent effect” in the data set on RBL-2H3 [8] and “Non-Toxic” in the data set on RAW264.7 [9]. For the same compound, in [10], the inhibition result was “Dose-dependent effect”. Also, in data set [11], the “NFkappaB nuclear translocation inhibition (qualitative call)” value is “Active”.
Take `CC1=C2C3=CC[C@@H]4[C@@]5(C)CC[C@H](O[C@@H]6OC[C@H](O)[C@H](O)[C@H]6O)C(C)(C)[C@@H]5CC[C@@]4(C)[C@]3(C)CC[C@@]2(C(=O)O[C@@H]2O[C@H](CO)[C@@H](O)[C@H](O)[C@H]2O)CC[C@H]1C`: the result with RAW264.7 [1], in the data set on RAW264.7 [3], with RAW264.7 [5], in the data set with RAW264.7 [6] and in the data set on RBL-2H3 [7] was Active. Also, the Activity result in the data set with RBL-2H3 [2] is “Dose-dependent effect”; with RBL-2H3 [4], “Non-Toxic”; in the data set with RBL-2H3 [8], “Dose-dependent effect”; with RAW264.7 [9] it was “Non-Toxic”. For the same compound, in [10], the inhibition result was “Dose-dependent effect”. For the same compound, the “NFkappaB nuclear translocation inhibition (qualitative call)” value in [11] was “Active”.
`Cc1ccc(S(=O)(=O)/C=C/C#N)cc1`: the “NFkappaB nuclear translocation inhibition (qualitative call)” value in data set [11] is “Active”.
`C[C@@H]1CC[C@]2(C(=O)O)CC[C@]3(C)C(=CC[C@@H]4[C@@]5(C)CC[C@H](O[C@@H]6OC[C@H](O)[C@H](O)[C@H]6O)C(C)(C)[C@@H]5CC[C@]43C)[C@@H]2[C@]1(C)O`: the Activity entry with RBL-2H3 [2] is “Dose-dependent effect”; in the data set with RBL-2H3 [4], “Non-Toxic”; in the data set on RBL-2H3 [8], “Dose-dependent effect”; in the data set with RAW264.7 [9] it was “Non-Toxic”. Also, the result in the data set with RAW264.7 [5], in the data set with RAW264.7 [6] and with RBL-2H3 [7] was Active. Besides, the inhibition entry in [10] is “Dose-dependent effect”. Also, the “NFkappaB nuclear translocation inhibition (qualitative call)” value in [11] is “Active”.
